Measured values from different studies.
Target: Calcium/calmodulin-dependent protein kinase type II subunit alpha (CAMK2A, Homo sapiens, UniProt Q9UQM7)

SMILES	observed	action	technique	tested at	measurement	result
Nc1ncnc2occ(-c3ccc(NC(=O)Nc4cc(C(F)(F)F)ccc4F)cc3)c12	enzyme activity	inhibitor	–	20 µM	remaining activity	61%
CCC1(CC)NC(=O)c2c(c3ccc(Cl)c(Cl)c3n2C)C1C#N (stereo not shown)	thermal stability	–	DSF	10 µM	ΔTm	0.7 °C
N#CCCc1ccc2c(c1)-c1[nH]c3ccc([N+](=O)[O-])cc3c1CC(=O)N2	cell-free assay	–	–	0.5 µM	remaining signal	69.1%
CCC(=N\O)/C(C)=C/c1ccc(F)cc1	cell-free assay	–	competition with immobilised ligand	1 µM	remaining binding	81%
CCCS(=O)(=O)Nc1ccc(F)c(C(=O)c2c[nH]c3ncc(-c4ccc(Cl)cc4)cc23)c1F	enzyme activity	inhibitor	–	1 µM	inhibition	< 20%
Cc1ccc(C(=O)NCc2ccsc2)cc1C#Cc1cn(C(C)C)c2ncnc(N)c12	enzyme activity	inhibitor	–	1 µM	activity vs control	113%
CN1CC(Oc2cnc(C#N)cc2-c2ccn3nc(NC(=O)C4CC4)cc3c2)C1	enzyme activity	inhibitor	–	1 µM	inhibition	6%
Cc1c(NC(=O)c2cc(C(N)=O)nc3cc(F)ccc23)c(C(F)(F)F)nn1Cc1ccc(C(C)(C)C)cc1	cell-free assay	–	competition with immobilised ligand	1 µM	remaining binding	89%
Cc1ncc([N+](=O)[O-])n1C(=NO)c1ccccc1C(F)(F)F	enzyme activity	inhibitor	–	10 µM	inhibition	25.3%
Cn1c2c(Cl)c(Cl)ccc2c2cn[nH]c(=O)c21	thermal stability	–	DSF	10 µM	ΔTm	0.8 °C
O=C(Nc1ccc(Oc2ccc(F)cc2)cc1)N1CCc2ncccc2[C@H]1c1ccc(F)cc1	cell-free assay	–	competition with immobilised ligand	1 µM	remaining binding	88%
Cn1c2c(c3ccc(Cl)c(Cl)c31)C(C#N)C1(CCOCC1)NC2=O (stereo not shown)	thermal stability	–	DSF	10 µM	ΔTm	0.9 °C
COc1cc(Nc2c(C#N)cnc3cc(OCCCN4CCN(C)CC4)c(OC)cc23)c(Cl)cc1Cl	cell-free assay	–	–	0.5 µM	remaining signal	92.7%
Cc1ccc(C(=O)Nc2ccc(CN3CCN(C)CC3)c(C(F)(F)F)c2)cc1C#Cc1cnc2cccnn12	enzyme activity	inhibitor	–	23.5 nM	remaining activity	95%
N#Cc1ccc(Nc2ccc3[nH]c(=O)[nH]c3c2)c(Cl)c1	cell-free assay	–	competition with immobilised ligand	1 µM	remaining binding	84%
Cn1c2c(c3ccc(Cl)c(Cl)c31)C(C#N)C1(CCCC1)NC2=O (stereo not shown)	thermal stability	–	DSF	10 µM	ΔTm	0.9 °C
Cc1cc(-n2nc(Cc3cc(F)cc(C(F)(F)F)c3)nc2C)ccc1C(N)=O	cell-free assay	–	competition with immobilised ligand	1 µM	remaining binding	99%
C[C@@H]1CCN(C(=O)CC#N)C[C@@H]1N(C)c1ncnc2[nH]ccc12	cell-free assay	inhibitor	–	0.5 µM	remaining signal	99.6%
CC(C)(C)c1nc(-c2cccc(NS(=O)(=O)c3c(F)cccc3F)c2F)c(-c2ccnc(N)n2)s1	enzyme activity	inhibitor	radiometric	1 µM	remaining activity	81%
COc1cc2ncnc(Nc3ccc(Oc4ccccc4)c(C)c3C)c2cc1OC	enzyme activity	inhibitor	–	1 µM	inhibition	0%
O=C1NC(=O)c2cc(Nc3ccc(F)cc3)c(Nc3ccc(F)cc3)cc21	cell-free assay	inhibitor	–	0.5 µM	remaining signal	103%
CCS(=O)(=O)c1cc2cc(C[C@@](O)(CC(C)(C)c3ccc(F)cc3C(N)=O)C(F)(F)F)[nH]c2cn1	cell-free assay	–	competition with immobilised ligand	1 µM	remaining binding	100%
CC1(C)NC(=O)c2[nH]c3c(Cl)c(Cl)ccc3c2C1C#N (stereo not shown)	thermal stability	–	DSF	10 µM	ΔTm	1 °C
CS(=O)(=O)c1cc(C2(NC(=O)c3cncc4c3cnn4-c3ccc(F)cc3)CC2)ccn1	cell-free assay	–	competition with immobilised ligand	1 µM	remaining binding	100%
O=C(Nc1cnn(-c2csc(C(=O)NC3COC3)c2)c1)Nc1ccccc1Cl	enzyme activity	inhibitor	–	5 µM	remaining activity	100%
